Data as given in ChEMBL document CHEMBL1938334, “Quinoline tricyclic derivatives. Design, synthesis and evaluation of the antiviral activity of three new classes of RNA-dependent RNA polymerase inhibitors” (Bioorg Med Chem, 2011).

Tests used:
[1] = Cytotoxicity against human MT4 cells after 96 hrs by MTT assay; type: cell-based
Summary of the method: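 Exponentially growing MT-4 cells seeded at 1×10^5 cells/mL in RPMI-1640 with 10% FBS, penicillin and streptomycin. Incubated with serial compound dilutions at 37 °C, 5% CO2 for 96 h; viability by MTT. CC50 by linear regression relative to untreated controls; mean of three independent determinations.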

[2] = tested on: Human immunodeficiency virus 1; assay: Antiviral activity against HIV1 3B infected in human MT4 cells assessed as inhibition of virus-induced cytopathogenicity after 4 days by MTT assay; type: functional, organism-based; settings: Human immunodeficiency virus 1, 3B, MT4, 96 h
Summary of the method: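 MT-4 cells (1×10^4 per well) were infected with HIV-1 IIIB at 100 CCID50, m.o.i. 0.01, together with serial compound dilutions. Viability was read by MTT after 4 days at 37 °C. EC50 was taken by linear regression versus untreated controls. Mean of three determinations.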

[3] = Cytotoxicity against MDBK cells after 48 to 96 hrs by MTT assay; type: cell-based, Bos taurus; settings: cattle
Summary of the method: (§1)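 MDBK seeded at 6×10^5 and BHK at 1×10^6 cells/mL in MEM-Earle's with L-glutamine, 1 mM pyruvate, kanamycin, plus 10% horse serum (MDBK) or 10% FBS (BHK). Cells were grown at 37 °C, 5% CO2 with serial compound dilutions (DMSO stocks diluted in medium). Viability by MTT after 48–96 h. CC50 was taken by linear regression versus untreated controls; three independent determinations.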

[4] = Antiviral activity against Bovine viral diarrhea virus 1-NADL infected in MDBK cells assessed as inhibition of virus-induced cytopathogenicity after 3 to 4 days by MTT assay; type: functional, cell-based; settings: Bovine viral diarrhea virus isolates and strains
Summary of the method: (§2)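 Host cells were seeded in 96-well plates at 3×10^4 cells/well (MDBK) or 5×10^4 cells/well (BHK-21) and grown to confluent monolayers overnight. They were infected at m.o.i. 0.01 in maintenance MEM with 0.5% inactivated FBS. Serial compound dilutions were added after 1 h. Viability was read by MTT after 3–4 days at 37 °C. EC50 was taken by linear regression against untreated controls. Mean of three determinations.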

[5] = Cytotoxicity against BHK21 cells after 48 to 96 hrs by MTT assay; type: cell-based, Mesocricetus auratus, BHK-21; settings: hamster; summary of the method: as §1
Yellow fever virus = assay: Antiviral activity against Yellow fever virus 17D Stamaril Pasteur J07B01 infected in hamster BHK21 cells assessed as inhibition of virus-induced cytopathogenicity after 3 to 4 days by MTT assay; type: functional, cell-based; settings: Stamaril Pasteur J07B01, BHK-21; summary of the method: as §2
Reovirus sp. = assay: Antiviral activity against Reovirus type-1 3651 infected in hamster BHK21 cells assessed as inhibition of virus-induced cytopathogenicity after 3 to 4 days by MTT assay; type: functional, organism-based; settings: Reovirus sp., 3651, BHK-21; summary of the method: as §2
[6] = Cytotoxicity against african green monkey Vero 76 cells after 48 to 96 hrs by crystal violet staining; type: cell-based; settings: chlorocebus sabaeus
Summary of the method: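 Vero-76 cells were seeded at 4×10^5 cells/mL in D-MEM with L-glutamine, kanamycin and 10% FBS, then exposed to serial compound dilutions at 37 °C, 5% CO2 for 48–96 h. Viability was read by crystal violet staining. 50% cytotoxic concentration by linear regression relative to untreated controls; mean of three independent determinations.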

Coxsackievirus B5 = assay: Antiviral activity against Human coxsackievirus B5 Ohio-1 infected in african green monkey Vero 76 cells assessed as reduction of virus-induced plaque formation after 3 days using crystal violet staining; type: functional, organism-based; settings: Enterovirus B, Ohio-1, Vero, 72 h
Poliovirus 1 = assay: Antiviral activity against Human poliovirus 1 strain Sabin Chat infected in african green monkey Vero 76 cells assessed as virus-induced reduction of plaque formation after 2 days using crystal violet staining; type: functional, cell-based; settings: Enterovirus C, 48 h
Human orthopneumovirus = assay: Antiviral activity against Human respiratory syncytial virus A2 infected in african green monkey Vero 76 cells assessed as reduction of virus-induced plaque formation after 5 days using crystal violet staining; type: functional, organism-based; settings: 120 h
[7] = tested on: Vesicular stomatitis Indiana virus; assay: Antiviral activity against clinical isolate Vesicular stomatitis Indiana virus infected in african green monkey Vero 76 cells assessed as reduction of virus-induced plaque formation after 2 days using crystal violet staining; type: functional, organism-based; settings: 48 h
[8] = Antiviral activity against Vaccinia virus Lister Elstree infected in african green monkey Vero 76 cells assessed as reduction of virus-induced plaque formation after 3 days using crystal violet staining; type: functional, cell-based; settings: 72 h
Human alphaherpesvirus 1 = assay: Antiviral activity against Human herpesvirus 1 strain KOS infected in african green monkey Vero 76 cells assessed as reduction of virus-induced plaque formation after 3 days using crystal violet staining; type: functional, organism-based; settings: Human alphaherpesvirus 1, KOS, 72 h

Row | Compound | CC50 at 96 h [1] | EC50 [2] | CC50 [3] | EC50 [4] | CC50 [5] | EC50 (Yellow fever virus) | EC50 (Reovirus sp.) | CC50 [6] | EC50 (Coxsackievirus B5) | EC50 (Poliovirus 1) | EC50 (Human orthopneumovirus) | EC50 [7] | EC50 [8] | EC50 (Human alphaherpesvirus 1)
1 | c1ccc(-c2nc3cc4cccnc4cc3[nH]2)cc1 | 28 µM | > 28 µM | 80 µM | 10 µM | 40 µM | > 40 µM | 13 µM | > 100 µM | 19 µM | 37 µM | > 100 µM | > 100 µM | > 100 µM | > 100 µM
2 | Clc1c2ncccc2cc2nc(-c3ccccc3)[nH]c12 | 29 µM | > 29 µM | 65 µM | 4 µM | 35 µM | > 35 µM | 10 µM | > 100 µM | 36 µM | 53 µM | > 100 µM | > 100 µM | > 100 µM | > 100 µM
3 | Clc1ccc(-c2nc3cc4cccnc4cc3[nH]2)cc1 | 100 µM | > 100 µM | > 100 µM | 18 µM | > 100 µM | > 100 µM | > 100 µM | > 100 µM | 43 µM | > 100 µM | > 100 µM | > 100 µM | > 100 µM | > 100 µM
4 | Nc1ccc(-c2nc3cc4cccnc4c(Cl)c3[nH]2)cc1 | 15 µM | > 15 µM | 45 µM | 10 µM | 42 µM | > 42 µM | > 42 µM | > 100 µM | 78 µM | > 100 µM | > 100 µM | > 100 µM | > 100 µM | > 100 µM
5 | CC(=O)Nc1ccc(-c2nc3cc4cccnc4c(Cl)c3[nH]2)cc1 | > 100 µM | > 100 µM | > 100 µM | 11 µM | > 100 µM | > 100 µM | 51 µM | > 100 µM | > 100 µM | > 100 µM | > 100 µM | > 100 µM | > 100 µM | > 100 µM
6 | COc1ccccc1-c1nc2cc3cccnc3cc2[nH]1 | 14 µM | > 14 µM | 11 µM | ≥ 11 µM | 32 µM | > 32 µM | > 32 µM | 75 µM | 47 µM | > 75 µM | > 75 µM | > 75 µM | > 75 µM | > 75 µM
7 | Clc1ccc(-c2nc3cc4cccnc4cc3[nH]2)cc1Cl | > 100 µM | > 100 µM | > 100 µM | > 100 µM | > 100 µM | > 100 µM | > 100 µM | > 100 µM | > 100 µM | > 100 µM | > 100 µM | > 100 µM | > 100 µM | > 100 µM
8 | c1ccc(-c2ccc(-c3nc4cc5cccnc5cc4[nH]3)cc2)cc1 | 8 µM | > 8 µM | ≥ 100 µM | 60 µM | 20 µM | > 20 µM | > 20 µM | 80 µM | 3 µM | > 80 µM | > 80 µM | > 80 µM | > 80 µM | > 80 µM
9 | Clc1c2ncccc2cc2nc(C3CCCCC3)[nH]c12 | 57 µM | > 57 µM | 73 µM | 19 µM | 26 µM | > 26 µM | > 26 µM | > 100 µM | 43 µM | 80 µM | > 100 µM | ≥ 100 µM | ≥ 100 µM | > 100 µM
10 | Oc1ccnc2c(Cl)c3[nH]c(-c4ccccc4)nc3cc12 | > 100 µM | > 100 µM | > 100 µM | > 100 µM | 75 µM | > 75 µM | > 75 µM | > 100 µM | > 100 µM | > 100 µM | > 100 µM | > 100 µM | > 100 µM | > 100 µM
11 | Clc1c2ncccc2cc2nccnc12 | 82 µM | > 82 µM | 6.5 µM | > 6.5 µM | 70 µM | > 70 µM | > 70 µM | 90 µM | 50 µM | > 90 µM | > 90 µM | > 90 µM | 57 µM | 90 µM
12 | Oc1ccnc2c(Cl)c3nccnc3cc12 | 42 µM | > 42 µM | 63 µM | > 63 µM | 85 µM | > 85 µM | > 85 µM | 90 µM | > 90 µM | > 90 µM | > 90 µM | > 90 µM | > 90 µM | 90 µM
13 | Clc1c2ncccc2cc2nc(CBr)c(CBr)nc12 | 16 µM | > 16 µM | 20 µM | > 20 µM | > 100 µM | > 100 µM | > 100 µM | > 100 µM | > 100 µM | > 100 µM | > 100 µM | > 100 µM | > 100 µM | > 100 µM
14 | Clc1c2ncccc2cc2ncc(-c3ccccc3)nc12 | > 100 µM | > 100 µM | > 100 µM | 18 µM | > 100 µM | > 100 µM | > 100 µM | > 100 µM | > 100 µM | > 100 µM | > 100 µM | > 100 µM | > 100 µM | > 100 µM
15 | Clc1c2ncccc2cc2nc(-c3ccccc3)c(-c3ccccc3)nc12 | > 100 µM | > 100 µM | > 100 µM | > 100 µM | > 100 µM | > 100 µM | > 100 µM | > 100 µM | > 100 µM | > 100 µM | > 100 µM | > 100 µM | > 100 µM | > 100 µM
16 | CCc1nc2cc3cccnc3c(Cl)c2[nH]c1=O | 51 µM | > 51 µM | 75 µM | 6.5 µM | 95 µM | > 95 µM | 36 µM | 100 µM | > 100 µM | > 100 µM | 18 µM | 35 µM | > 100 µM | > 100 µM
17 | CC(C)c1nc2cc3cccnc3c(Cl)c2[nH]c1=O | 48 µM | > 48 µM | 100 µM | 5 µM | > 100 µM | > 100 µM | 47 µM | > 100 µM | > 100 µM | > 100 µM | 38 µM | 62 µM | > 100 µM | > 100 µM
18 | CCOC(=O)C(C)c1nc2cc3cccnc3c(Cl)c2[nH]c1=O (stereo unspecified) | 59 µM | > 59 µM | > 100 µM | 19 µM | > 100 µM | > 100 µM | > 100 µM | > 100 µM | > 100 µM | ≥ 100 µM | > 100 µM | ≥ 100 µM | > 100 µM | ≥ 100 µM
19 | O=c1[nH]c2c(Cl)c3ncccc3cc2nc1-c1ccccc1 | 61 µM | > 61 µM | > 100 µM | 5 µM | > 100 µM | > 100 µM | 100 µM | > 100 µM | > 100 µM | > 100 µM | > 100 µM | 100 µM | 39 µM | > 100 µM
